Experiments:
[1] = molecular target: T1, Tyrosinase (Agaricus bisporus) (UniProt O42713); test: Binding affinity to mushroom tyrosinase assessed as fluorescence quenching
T1 sequence (whole entry): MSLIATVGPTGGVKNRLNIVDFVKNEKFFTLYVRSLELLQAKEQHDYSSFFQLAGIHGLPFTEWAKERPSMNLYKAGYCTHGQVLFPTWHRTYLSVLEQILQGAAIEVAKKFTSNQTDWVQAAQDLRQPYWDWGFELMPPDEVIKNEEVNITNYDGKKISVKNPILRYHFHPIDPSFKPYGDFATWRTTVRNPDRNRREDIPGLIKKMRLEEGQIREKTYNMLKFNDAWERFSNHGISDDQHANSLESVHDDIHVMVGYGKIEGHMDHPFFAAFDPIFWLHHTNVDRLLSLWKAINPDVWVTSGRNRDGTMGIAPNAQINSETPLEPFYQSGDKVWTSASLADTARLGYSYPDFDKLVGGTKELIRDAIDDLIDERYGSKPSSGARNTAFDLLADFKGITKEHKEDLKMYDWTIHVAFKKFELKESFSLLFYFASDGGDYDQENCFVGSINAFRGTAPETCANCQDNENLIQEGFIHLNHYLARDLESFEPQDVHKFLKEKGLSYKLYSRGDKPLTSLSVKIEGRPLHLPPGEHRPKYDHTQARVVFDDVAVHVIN

[2] = Cytotoxicity against mouse B16F10 cells assessed as cell survival at 50 uM after 48 hrs by MTT assay; type: cell-based, B16-F10; settings: read-out: Survival
[3] = molecular target: T2, Tyrosinase (Mus musculus) (UniProt P11344); test: Inhibition of tyrosinase in mouse B16F10 cell lysates using DOPA as substrate relative to control; type: cell-free; parameters: concentration or dose not given beside the values; settings: B16-F10, concentration not given here
T2 sequence (whole entry): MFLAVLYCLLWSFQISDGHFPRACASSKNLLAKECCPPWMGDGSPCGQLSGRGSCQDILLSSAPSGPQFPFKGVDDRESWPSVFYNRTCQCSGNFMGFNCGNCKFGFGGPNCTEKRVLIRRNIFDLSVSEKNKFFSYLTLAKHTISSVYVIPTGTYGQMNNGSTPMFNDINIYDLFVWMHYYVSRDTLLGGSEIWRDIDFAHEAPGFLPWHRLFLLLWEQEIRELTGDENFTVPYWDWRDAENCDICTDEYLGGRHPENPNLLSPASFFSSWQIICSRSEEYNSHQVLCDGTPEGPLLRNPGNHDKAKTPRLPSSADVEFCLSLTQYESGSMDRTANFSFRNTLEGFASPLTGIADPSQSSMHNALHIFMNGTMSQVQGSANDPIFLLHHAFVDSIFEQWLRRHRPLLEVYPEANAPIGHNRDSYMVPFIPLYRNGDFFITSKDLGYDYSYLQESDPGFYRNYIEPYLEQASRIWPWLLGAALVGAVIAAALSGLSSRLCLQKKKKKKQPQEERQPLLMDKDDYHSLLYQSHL

[4] = molecular target: T2, Tyrosinase (Mus musculus); test: Inhibition of tyrosinase in mouse B16F10 cells assessed as remaining melanin production at 10 uM relative to control; settings: B16-F10
[5] = molecular target: T2, Tyrosinase (Mus musculus); test: Inhibition of tyrosinase in mouse B16F10 cells assessed as remaining melanin production at 20 uM relative to control; settings: B16-F10
[6] = molecular target: T2, Tyrosinase (Mus musculus); test: Inhibition of tyrosinase in mouse B16F10 cells assessed as remaining melanin production at 50 uM relative to control; settings: B16-F10
Tyrosinase [7] = molecular target: T3, Tyrosinase (Agaricus bisporus, UniProt O42713); test: Inhibition of mushroom tyrosinase using L-tyrosine as substrate
T3 sequence (O42713 whole entry): T1 sequence (whole entry)

[8] = molecular target: T1, Tyrosinase (Agaricus bisporus); test: Non-competitive inhibition of mushroom tyrosinase using L-tyrosine as substrate by Lineweaver-Burk plots analysis
In short: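 Absorbance at 475 nm read at 30 °C in PBS with 5% DMSO. Global nonlinear Michaelis–Menten fitting over four inhibition models gave Vmax, Km, Kic and Kiu, with the model chosen by minimal χ2.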

Tyrosinase [9] = molecular target: T3, Tyrosinase; test: Competitive inhibition of mushroom tyrosinase using L-tyrosine as substrate by Lineweaver-Burk plots analysis
In short: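 Global nonlinear Michaelis–Menten fitting over four inhibition models gave Vmax, Km, Kic and Kiu, with the model chosen by minimal χ2.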

## NC(=S)Nc1ccccc1 [PHENYLTHIOUREA]
[1]
  KSV: 2.4 ×10³ /M
[2]
  viability at 48 h, 50 µM: 106%
[3]
  inhibition: 27%
[4]
  residual activity: 63%
[5]
  residual activity: 55%
[6]
  residual activity: 54%

## NC(=S)c1ccccn1
Tyrosinase [7]
  IC50: 14.4 µM
[8]
  Kic: 2.7 µM
[1]
  KSV: 9 ×10³ /M
[2]
  viability at 48 h, 50 µM: 105%
[3]
  inhibition: 78%
[4]
  residual activity: 98%
[5]
  residual activity: 80%
[6]
  residual activity: 56%

## NNC(=O)c1ccncc1 [ISONIAZID]
Tyrosinase [7]
  IC50: > 1000 µM
[1]
  KSV: 1.7 ×10³ /M
[2]
  viability at 48 h, 50 µM: 103%
[3]
  inhibition: 97%
[4]
  residual activity: 104%
[5]
  residual activity: 100%
[6]
  residual activity: 102%

## CC(=O)Nc1ccccc1 [ACETANILIDE]
Tyrosinase [7]
  IC50: > 1000 µM
[1]
  KSV: 1 ×10³ /M
[2]
  viability at 48 h, 50 µM: 116%
[3]
  inhibition: 99%
[4]
  residual activity: 105%
[5]
  residual activity: 103%
[6]
  residual activity: 102%

## NC(=S)c1ccccc1
Tyrosinase [7]
  IC50: 2.8 µM
[8]
  Kic: 0.7 µM
[1]
  KSV: 9.2 ×10³ /M
[2]
  viability at 48 h, 50 µM: 117%
[3]
  inhibition: 72%
[4]
  residual activity: 103%
[5]
  residual activity: 93%
[6]
  residual activity: 63%

## NC(=S)c1ccncc1
Tyrosinase [7]
  IC50: 43.8 µM
[8]
  Kic: 22.3 µM
[1]
  KSV: 7.5 ×10³ /M
[2]
  viability at 48 h, 50 µM: 110%
[3]
  inhibition: 93%
[4]
  residual activity: 106%
[5]
  residual activity: 103%
[6]
  residual activity: 104%

## NC(=S)c1cccnc1
Tyrosinase [7]
  IC50: 7.5 µM
[8]
  Kic: 4.3 µM
[1]
  KSV: 8.5 ×10³ /M
[2]
  viability at 48 h, 50 µM: 108%
[3]
  inhibition: 83%
[4]
  residual activity: 109%
[5]
  residual activity: 104%
[6]
  residual activity: 106%

## CC(=S)Nc1ccccc1
Tyrosinase [7]
  IC50: 4.1 µM
Tyrosinase [9]
  Ki: 1.2 µM
[1]
  KSV: 8.3 ×10³ /M
[2]
  viability at 48 h, 50 µM: 116%
[3]
  inhibition: 42%
[4]
  residual activity: 91%
[5]
  residual activity: 75%
[6]
  residual activity: 57%

## CCc1cc(C(N)=S)ccn1 [ETHIONAMIDE]
Tyrosinase [7]
  IC50: 4 µM
[8]
  Kic: 1.9 µM
[1]
  KSV: 9.5 ×10³ /M
[2]
  viability at 48 h, 50 µM: 106%
[3]
  inhibition: 88%
[4]
  residual activity: 107%
[5]
  residual activity: 104%
[6]
  residual activity: 104%

## CCCc1cc(C(N)=S)ccn1 [PROTIONAMIDE]
Tyrosinase [7]
  IC50: 4.5 µM
[8]
  Kic: 2.4 µM
[1]
  KSV: 10.2 ×10³ /M
[2]
  viability at 48 h, 50 µM: 121%
[3]
  inhibition: 84%
[4]
  residual activity: 105%
[5]
  residual activity: 103%
[6]
  residual activity: 100%

— ChEMBL document CHEMBL3739382 (Eur J Med Chem, 2015)
